Test results published in ChEMBL document CHEMBL2406936, “Highly oxygenated meroterpenoids from fruiting bodies of the mushroom Tricholoma terreum” (J Nat Prod, 2013).

Assays:
Type in all cases: functional, cell-based
[1] = tested on: A549; experiment: Cytotoxicity against human A549 cells after 48 hrs by MTT assay
Method in brief: (§1)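 Cells grown in RPMI1640 or DMEM with 10% FBS at 37 °C under 5% CO2. Adherent lines (A-549, MCF-7, SMMC-7721, SW480) were allowed 12 h to attach before dosing. Suspension HL-60 cells were seeded just before dosing at an initial 1 × 10^5 cells/mL. Compounds in DMSO at 0.0625, 0.32, 1.6, 8 and 40 μmol, in triplicate, for 48 h. MTT read-out. Cisplatin and vinorelbine were the positive controls.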

[2] = tested on: SMMC-7721; experiment: Cytotoxicity against human SMMC7721 cells after 48 hrs by MTT assay; method in brief: as §1
[3] = tested on: HL-60; experiment: Cytotoxicity against human HL60 cells after 48 hrs by MTT assay; method in brief: as §1
[4] = tested on: SW480; experiment: Cytotoxicity against human SW480 cells after 48 hrs by MTT assay; method in brief: as §1
[5] = tested on: MCF7; experiment: Cytotoxicity against human MCF7 cells after 48 hrs by MTT assay; method in brief: as §1

Row | Structure (SMILES) | IC50 [1] [µmol] | IC50 [2] [µmol] | IC50 [3] [µmol] | IC50 [4] [µmol] | IC50 [5] [µmol]
1 | COc1cc(O)c2c(c1O)C[C@]1(C)O[C@@H]1CC[C@@]1(C)O[C@@H]1C2=O | 4.2 | 11.3 | 4 | 14.2 | 16.1
2 | COc1cc(O)c2c(c1O)C/C(C)=C\CC[C@@]1(C)O[C@@H]1C2=O | 16.4 | 24.7 | 5.6 | > 40 | 24.6
3 | COc1cc(O)c2c(c1O)C/C(C)=C\[C@@H](O)C[C@@]1(C)O[C@@H]1C2=O | 6.5 | 14.9 | 17.8 | 21.1 | 21
